{
  "source": "paper PMC7950731",
  "about": "(Cell reports, 2019)",
  "assay_in_all_cases": "TR-FRET of indisulam-induced ternary complex",
  "type_in_all_cases": "binding",
  "key": {"DCAF15": {"biological_target": "DCAF15 (Homo sapiens, UniProt Q14498+Q66K64)", "procedure,_shortened": "(§1)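 Purified His-DCAF15–DDB1–DDA1 (SF9 co-expression) and RBM39 aa 250–330-3xFLAG (E. coli, His tag TEV-cleaved), each 0.1 μM final, with 1 nM Eu-anti-6xHis donor and 5 ng/μL anti-FLAG-XL665 acceptor. Test compound titrated, 5 min at room temperature. Excitation 360 nm; 665/620 nm ratio. Run in triplicate; EC50 from four-parameter fit.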"}, "RBM39": {"biological_target": "RBM39 (Homo sapiens, UniProt Q14498+Q66K64)", "procedure,_shortened": "as §1"}, "RBM23": {"biological_target": "RBM23 (Homo sapiens, UniProt Q66K64+Q86U06)"}},
  "data": [
    {"smiles": "NS(=O)(=O)c1ccc(S(=O)(=O)Nc2cccc3c(Cl)c[nH]c23)cc1", "note": "[indisulam]", "values": [
      {"measurement": "EC50", "setting": "DCAF15", "result": 2270, "unit": "nM"},
      {"measurement": "EC50", "setting": "RBM39", "result": 2270, "unit": "nM"},
      {"measurement": "EC50", "setting": "RBM23", "result": 2580, "unit": "nM"}
    ]}
  ]
}
